Source: ChEMBL document CHEMBL1154788, “Synthesis and antibacterial activity of some novel bis-1,2,4-triazolo[3,4-b]-1,3,4-thiadiazoles and bis-4-thiazolidinone derivatives from terephthalic dihydrazide” (2009)

Columns and labels:
Bacillus cereus = experiment: Antibacterial activity against Bacillus cereus ATTC 10702 at 1 mg/ml after 24 hrs by well-diffusion method; format: functional; conditions: ATTC 10702, 24 h, read-out: DIZ
Summary of the method: (§1)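 Agar well diffusion. About 1 cm3 of a 24 h infusion-broth culture (10^6 cfu cm-3) was mixed in plates with 15 cm3 molten nutrient agar held at 45°C. Once the agar set, 6 mm wells were punched and filled with compound solution (1 mg ml-1 in DMSO). Plates were incubated 24 h at 37°C, and the inhibition-zone diameter was measured. Ciprofloxacin and sulphamethoxazole were the standards.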

Escherichia coli = experiment: Antibacterial activity against Escherichia coli ATTC 25922 at 1 mg/ml after 24 hrs by well-diffusion method; format: functional; conditions: ATTC 25922, 24 h, read-out: DIZ; summary of the method: as §1
Klebsiella pneumoniae = experiment: Antibacterial activity against Klebsiella pneumoniae ATCC 10031 at 1 mg/ml after 24 hrs by well-diffusion method; format: functional; conditions: ATCC 10031, 24 h, read-out: DIZ
Salmonella typhimurium = experiment: Antibacterial activity against Salmonella Typhimurium ATTC 23564 at 1 mg/ml after 24 hrs by well-diffusion method; format: functional, Salmonella enterica subsp. enterica serovar Typhimurium; conditions: Salmonella enterica, ATTC 23564, 24 h; read-out: DIZ

Row | SMILES | zone of inhibition at 1000 µg/mL (Bacillus cereus) [mm] | zone of inhibition at 1000 µg/mL (Escherichia coli) [mm] | zone of inhibition at 1000 µg/mL (Klebsiella pneumoniae) [mm] | zone of inhibition at 1000 µg/mL (Salmonella typhimurium) [mm]
1 | Clc1ccc(-c2nnc(-c3ccc(-c4nnc(-c5ccc(Cl)cc5)o4)cc3)o2)cc1 | 8 | 8 | 4 | 6
2 | O=C(N/N=C/c1ccccc1)c1ccc(C(=O)N/N=C/c2ccccc2)cc1 | 4 | 6 | 5 | 4
3 | O=C(NN1C(=O)CSC1c1ccccc1Br)c1ccc(C(=O)NN2C(=O)CSC2c2ccccc2Br)cc1 (stereo not given) | 7 | 7 | 7 | 6
4 | c1ccc(-c2nnc(-c3ccc(-c4nnc(-c5ccccc5)o4)cc3)o2)cc1 | 8 | 8 | 7 | 7
5 | O=C(N/N=C/c1ccccc1Br)c1ccc(C(=O)N/N=C/c2ccccc2Br)cc1 | 5 | 6 | 5 | 6
6 | Nc1ccc(-c2nnc(-c3ccc(-c4nnc(-c5ccc(N)cc5)o4)cc3)o2)cc1 | 6 | 6 | 5 | 5
7 | COc1ccc(/C=N/NC(=O)c2ccc(C(=O)N/N=C/c3ccc(OC)cc3)cc2)cc1 | 6 | 6 | 6 | 4
8 | O=[N+]([O-])c1ccc(-c2nnc(-c3ccc(-c4nnc(-c5ccc([N+](=O)[O-])cc5)o4)cc3)o2)cc1 | 9 | 9 | 8 | 8
9 | O=C(NN1C(=O)CSC1c1ccccc1)c1ccc(C(=O)NN2C(=O)CSC2c2ccccc2)cc1 (stereo not given) | 8 | 8 | 6 | 7
10 | Cc1cc(NS(=O)(=O)c2ccc(N)cc2)no1 [SULFAMETHOXAZOLE] | 10 | 12 | 10 | 11
11 | O=[N+]([O-])c1ccc(-c2nn3c(-c4ccc(-c5nnc6sc(-c7ccc([N+](=O)[O-])cc7)nn56)cc4)nnc3s2)cc1 | 5 | 5 | 5 | 5
12 | O=C(N/N=C/c1ccccc1Cl)c1ccc(C(=O)N/N=C/c2ccccc2Cl)cc1 | 8 | 5 | 6 | 7
13 | COc1ccc(-c2nnc(-c3ccc(-c4nnc(-c5ccc(OC)cc5)o4)cc3)o2)cc1 | 6 | 7 | 5 | 4
14 | Oc1ccc(-c2nnc(-c3ccc(-c4nnc(-c5ccc(O)cc5)o4)cc3)o2)cc1 | 5 | 6 | 6 | 4
15 | Clc1ccccc1-c1nn2c(-c3ccc(-c4nnc5sc(-c6ccccc6Cl)nn45)cc3)nnc2s1 | 7 | 6 | 6 | 6
16 | O=C(N/N=C/c1ccc(O)cc1)c1ccc(C(=O)N/N=C/c2ccc(O)cc2)cc1 | 6 | 5 | 5 | 5
17 | Nn1c(S)nnc1-c1ccc(-c2nnc(S)n2N)cc1 | 5 | 7 | 6 | 6
18 | O=C(NN1C(=O)CSC1c1ccccc1Cl)c1ccc(C(=O)NN2C(=O)CSC2c2ccccc2Cl)cc1 (stereo not given) | 6 | 7 | 6 | 6
19 | O=C(O)c1cn(C2CC2)c2cc(N3CCNCC3)c(F)cc2c1=O [CIPROFLOXACIN] | 18 |  | 21 | 23
